Measured values from PMC7490575 (Molecular Diversity, 2020).

Experiments:
[1] = tested on: A/Puerto Rico/8/34 (H1N1) influenza virus; assay: Cell protection assay, influenza virus in MDCK cells; assay type: cell-based, influenza virus A/PR/8/34 (H1N1)
[2] = tested on: Coxsackie B3 virus; assay: Cell protection assay, Coxsackie B3 virus in Vero cells; assay type: cell-based, coxsackievirus B3
How it was run: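 Confluent Vero monolayers given test compound, infected with Coxsackie B3 (m.o.i. 0.01), held 48 h at 36 °C, 5% CO2. Viability read by MTT (OD 540 nm) against virus-only wells; IC50 is 50% cell protection. […] SI = CC50/IC50.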

Structure (SMILES): O=c1[nH]c(=O)n(CCCc2cn([C@@H]3O[C@H](CO)[C@@H](O)[C@H]3O)nn2)c2ccccc12 [Compound 4h, N1-{[1-(β-D-ribofuranosyl)-1H-1,2,3-triazol-4-yl]propyl}-2,4(1H,3H)-quinazolinedione]
- antiviral activity against influenza virus A/PR/8/34 (H1N1), in words [1]: antiviral activity was demonstrated

Structure (SMILES): Cc1[nH]c(=O)[nH]c(=O)c1Cc1cn([C@@H]2O[C@H](CO)[C@@H](O)[C@H]2O)nn1 [Compound 8m, 6-Methyl-5-{[1-(β-D-ribofuranosyl)-1H-1,2,3-triazol-4-yl]methyl}-2,4(1H,3H)-pyrimidinedione]
- antiviral activity against influenza virus A/PR/8/34 (H1N1), in words [1]: antiviral activity was demonstrated

Structure (SMILES): Cc1[nH]c(=O)[nH]c(=O)c1CCCc1cn([C@@H]2O[C@H](CO)[C@@H](O)[C@H]2O)nn1 [Compound 8n, 6-Methyl-5-{[1-(β-D-ribofuranosyl)-1H-1,2,3-triazol-4-yl]propyl}-2,4(1H,3H)-pyrimidine-dione]
- antiviral activity against influenza virus A/PR/8/34 (H1N1), in words [1]: antiviral activity was demonstrated

Structure (SMILES): Cc1[nH]c(=O)[nH]c(=O)c1CCCCc1cn([C@@H]2O[C@H](CO)[C@@H](O)[C@H]2O)nn1 [Compound 8o, 6-Methyl-5-{[1-(β-D-ribofuranosyl)-1H-1,2,3-triazol-4-yl]butyl}-2,4(1H,3H)-pyrimidinedione]
- antiviral activity against influenza virus A/PR/8/34 (H1N1), in words [1]: completely inactive

Structure (SMILES): NC(=O)c1ncn([C@@H]2O[C@H](CO)[C@@H](O)[C@H]2O)n1 [Ribavirin, 1-β-D-ribofuranosyl-1,2,4-triazole-3-carboxamide]
- antiviral activity against Coxsackie B3 virus, in words [2]: inactive
